Here are results for 4 molecules from publication PMC10328739 (Small (Weinheim an der Bergstrasse, Germany), 2021).

The nature of series [1]: Screening of micelle elongation. Format: physicochemical. To be noted: T2 micelles. Put shortly: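 Drug loaded into T2 micelles at polymer/drug w/w 10/0, 10/1, 10/2, 10/4 and 10/8. Particle size and size distribution followed over time by DLS. Polymer concentration (1.25–80 mg mL⁻¹), temperature (4, 25, 37 °C) and NaCl (up to ≈4%) also varied. Each formulation scored as spherical, sphere+worm mix, worm, or precipitate.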

The nature of series [2]: Maximal drug solubilization in POx micelles. Format: physicochemical.
Series [3] deals with BRCA1-mutant human breast carcinoma xenograft MDA-MB-436. In words: Tumor inhibition, MDA-MB-436 xenograft. Format: in vivo, athymic nude mice. To be noted: 20 mg kg^−1 IV, twice a week, six injections.

For the molecule `CC(=O)O[C@H]1C(=O)[C@@]2(C)[C@H]([C@H](OC(=O)c3ccccc3)[C@]3(O)C[C@H](OC(=O)[C@H](O)[C@@H](NC(=O)c4ccccc4)c4ccccc4)C(C)=C1C3(C)C)[C@]1(OC(C)=O)CO[C@@H]1C[C@@H]2O` [Paclitaxel], in series [1], the “mass fraction of drug that inhibited elongation” value is on record as at most 10%.
For the molecule `CC1(C)CCC(c2ccc(Cl)cc2)=C(CN2CCN(c3ccc(C(=O)NS(=O)(=O)c4ccc(N[C@H](CCN5CCOCC5)CSc5ccccc5)c(S(=O)(=O)C(F)(F)F)c4)cc3)CC2)C1` [ABT-263], the maximal solubilization is 4 mg/mL in series [2] (in T2 micelles) and 8 mg/mL in series [2] (in T3 micelles). Moreover, the “mass fraction of drug that inhibited elongation” value in series [1] is reported as at most 10%.
Taken in the same sequence, the figures for `CS(=O)(=O)c1ccc(C(=O)Nc2ccc(Cl)c(-c3ccccn3)c2)c(Cl)c1` [Vismodegib] were 4 mg/mL, 8 mg/mL and at most 10%.
Regarding `O=C(c1cc(Cc2n[nH]c(=O)c3ccccc23)ccc1F)N1CCN(C(=O)C2CC2)CC1` [Olaparib], the “antitumor activity (tumor growth inhibition)” value in series [3] is “neither the blank spherical micelles nor the free olaparib (20 mg kg^−1) displayed inhibition of the tumor growth”.
